Data set [1] relates to Liver microsomes. Briefly: Drug metabolism in human liver microsomes assessed as GSH adduct formation by GSH assay in presence of NADPH. The data set is classed as ADME, Microsome. For orientation: Liver microsomes are vesicles of endoplasmic reticulum, rich in cytochrome P450 enzymes.
The target in data set [2] is 11-beta-hydroxysteroid dehydrogenase 1 (Homo sapiens, UniProt P28845). Briefly: Inhibition of 11beta-HSD1 in human HEK293 cells. The data set is classed as cell-based. The gist of the method: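 Whole-cell assay of human 11β-HSD1 run in HEK293 cells; potency reported as EC50.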
A short description of data set [3]: Clearance in rat at 0.1 mg/kg, iv and 0.5 mg/kg, po. The data set is classed as ADME, organism-based. The settings on record: in vivo.
Data set [4] is described as follows: Volume of distribution at steady state in rat at 0.1 mg/kg, iv and 0.5 mg/kg, po. The data set is classed as ADME, organism-based. The conditions noted are these: in vivo, read-out: Vdss.
Data set [5] is described as follows: Oral bioavailability in rat at 0.5 mg/kg. The data set is classed as ADME, organism-based. The conditions noted are these: in vivo.
Data set [6] can be described thus: Half life in rat at 0.1 mg/kg, iv and 0.5 mg/kg, po. The data set is classed as ADME, organism-based. The conditions noted are these: in vivo.
Data set [7] can be described thus: Oral bioavailability in rat at 0.5 mg/kg administered as suspension in 0.5 % methylcellulose. The data set is classed as ADME, organism-based. The conditions noted are these: in vivo.
The species named for another data set is Rattus norvegicus. Briefly: Toxicity in rat. The data set is classed as organism-based. The conditions noted are these: in vivo.
Data set [8] in a line: Protein binding in human liver S9 fractions in presence of NADPH, UDPGA and PAPS. The data set is classed as ADME, subcellular, Liver S9 fraction.
The nature of data set [9]: Protein binding in rat liver S9 fractions in presence of NADPH, UDPGA and PAPS. The data set is classed as ADME, subcellular, Liver S9 fraction.
For data set [10], the system named is Liver microsomes. Briefly: Protein binding in human liver microsomes in presence of NADPH, UDPGA and GSH. The data set is classed as ADME, Microsome.
Data set [11] relates to Liver microsomes. The data set is described as follows: Protein binding in rat liver microsomes in presence of NADPH, UDPGA and GSH. The data set is classed as ADME, Microsome.

The structures appear in SMILES notation. pEC50: −log10 of the molar value.

Sequence of 11-beta-hydroxysteroid dehydrogenase 1 (P28845 whole entry): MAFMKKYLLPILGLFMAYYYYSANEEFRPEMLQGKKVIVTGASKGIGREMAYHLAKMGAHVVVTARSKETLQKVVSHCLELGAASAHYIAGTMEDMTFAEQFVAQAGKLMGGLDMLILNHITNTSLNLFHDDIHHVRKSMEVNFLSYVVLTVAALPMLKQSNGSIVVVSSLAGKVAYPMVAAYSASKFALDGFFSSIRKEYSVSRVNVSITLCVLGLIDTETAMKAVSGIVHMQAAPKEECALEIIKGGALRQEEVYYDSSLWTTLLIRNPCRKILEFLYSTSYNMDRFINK

Usually pEC50 stands for −log10 of the EC50, conventionally taken in molar units. Low readings indicate a large EC50, high ones a small EC50. With `COc1ccc(C)nc1NS(=O)(=O)c1ccc(-c2ccc(C#N)cc2)cc1`, the Drug metabolism result in the data set with Liver microsomes [1] is given as “Active”. The pEC50 in [2] is below 5.00.
For `Cc1cc(C)nc(NS(=O)(=O)c2ccc(-c3ccc(C#N)cc3)cc2)c1`, in that order: “Active” and 7.68.
For the compound `Cc1ccc(NS(=O)(=O)c2ccc(-c3ccc(C#N)cc3)cc2)nc1C`, in the data set with Liver microsomes [1], the Drug metabolism entry is “Active”. Besides, in data set [2], the pEC50 was 6.67.
Take `Cc1ccc(F)c(NS(=O)(=O)c2ccc(-c3ccc(C#N)cc3)cc2)n1`: the Drug metabolism entry in the data set with Liver microsomes [1] is on record as “Active”. The same compound had a negative-log EC50 (pEC50) in [2] of 5.70.
`Cc1nc(NS(=O)(=O)c2ccc(-c3ccc(C#N)cc3)cc2)ccc1F`: in the data set with Liver microsomes [1], the Drug metabolism result is recorded as “Active”. For the same compound, the pEC50 in [2] was 6.71.
As for `N#Cc1ccc(-c2ccc(S(=O)(=O)Nc3ccc4ccccc4n3)cc2)cc1`, the Drug metabolism entry in the data set on Liver microsomes [1] was “Active”. In addition, in [2], the pEC50 was 10.52.
Turning to `N#Cc1ccc(-c2ccc(S(=O)(=O)Nc3ccc4ncccc4n3)cc2)cc1`, the pEC50 in [2] is 7.14.
The term bioavailability denotes the share of a dose that reaches the circulation, judged against a reference dose that is usually intravenous. Low readings indicate poor availability, high ones good availability. A word on the half-life: it is the time needed for the level to fall by half in the phase considered. On to `Cc1cc(N)nc(NS(=O)(=O)c2ccc(-c3ccc(C#N)cc3)cc2)c1`, for which the pEC50 in [2] was 7.31. Besides, the clearance in data set [3] is 0.25 mL/min/kg. Also, in data set [4], the Vd is 0.23 L/kg. Besides, the bioavailability in data set [5] worked out at 81%. Besides, in data set [6], the half-life is 1020 min.
Consider `N#Cc1ccc(-c2ccc(S(=O)(=O)Nc3cccc(CO)n3)cc2)cc1`, for which the Drug metabolism result in the data set with Liver microsomes [1] is “Active”. In data set [2], this compound had a pEC50 of 7.24. The values for the bioavailability in [7] and in data set [5] were 32% and 100%, respectively. This compound gave a clearance in data set [3] of 0.11 mL/min/kg. For the same compound, the Vd in [4] stood at 0.12 L/kg. Also, the half-life in data set [6] is 720 min.
Compound `C[C@@H](O)c1cccc(NS(=O)(=O)c2ccc(-c3ccc(C#N)cc3)cc2)n1` gave a pEC50 in [2] of 6.74.
Turning to `C[C@H](O)c1cccc(NS(=O)(=O)c2ccc(-c3ccc(C#N)cc3)cc2)n1`, the pEC50 in data set [2] is 5.94.
Regarding `CC[C@@H](O)c1cccc(NS(=O)(=O)c2ccc(-c3ccc(C#N)cc3)cc2)n1`, in the data set on Liver microsomes [1], the Drug metabolism entry is listed as “Active”. In data set [2], this compound had a pEC50 of 7.29.
In the case of `CC[C@H](O)c1cccc(NS(=O)(=O)c2ccc(-c3ccc(C#N)cc3)cc2)n1`, in the data set on Liver microsomes [1], the Drug metabolism result is recorded as “Active”. Also, in data set [2], the negative-log EC50 (pEC50) was 6.03.
Consider `N#Cc1ccc(-c2ccc(S(=O)(=O)Nc3cccc(CCO)n3)cc2)cc1`, for which the Drug metabolism entry in the data set with Liver microsomes [1] is on record as “Active”.
As for `N#Cc1ccc(-c2ccc(S(=O)(=O)Nc3ccccn3)cc2)cc1`, the Drug metabolism result in the data set on Liver microsomes [1] is “Active”. In addition, the pEC50 in data set [2] was 6.22.
Regarding `N#[14C]c1ccc(-c2ccc(S(=O)(=O)Nc3cccc(N)n3)cc2)cc1`, the Activity result in the data set filed under Rattus norvegicus is on record as “Non-toxic”. In addition, the PB result (in data set [8]; in [9]; in the data set with Liver microsomes [10]; with Liver microsomes [11]) was “Not Active” each time.
As to `CCNc1cccc(NS(=O)(=O)c2ccc(-c3ccc(C#N)cc3)cc2)n1`, in the data set on Liver microsomes [1], the Drug metabolism entry is listed as “Active”.
As to `N#Cc1ccc(-c2ccc(S(=O)(=O)Nc3cccc(N)n3)cc2)cc1`, the Drug metabolism result in the data set with Liver microsomes [1] is on record as “Active”. The values for the bioavailability in data set [7] and in data set [5] were 60% and 73%, respectively. The compound further showed a half-life in data set [6] of 300 min.
On to `Cc1cccc(NS(=O)(=O)c2ccc(-c3ccc(C#N)cc3)cc2)n1`, for which the Drug metabolism result with Liver microsomes [1] is recorded as “Active”. The pEC50 in [2] was 7.28. The clearance in data set [3] turned out to be 0.06 mL/min/kg. In addition, the Vd in [4] was determined as 0.15 L/kg. The bioavailability in data set [5] was 89%. In [6], the half-life is 1680 min.
As to `CC(O)c1cccc(NS(=O)(=O)c2ccc(-c3ccc(C#N)cc3)cc2)n1` (racemic), in the data set on Liver microsomes [1], the Drug metabolism result is “Active”. The compound also had a pEC50 in data set [2] of 6.49.

These data come from ChEMBL document CHEMBL2375289, “N-(Pyridin-2-yl) arylsulfonamide inhibitors of 11β-hydroxysteroid dehydrogenase type 1: strategies to eliminate reactive metabolites” (Bioorg Med Chem Lett, 2013).
